Results: ChEMBL document CHEMBL1124572, “Synthesis and biological activity of novel carbacyclins having bicyclic substituents on the omega-chain” (J Med Chem, 1989)
In brackets after ≈: the same amount, converted by molar mass. Activity calls are given as the source filed them. The calls are words filed in the database; no cut-off is given here.

Experiments:
[1] = organism: Rattus norvegicus; experiment: Antiaggregatory activity is expressed as dose that inhibit rat platelet aggregation induced by collagen by 50% of that of the control; assay type: functional
Method in brief: (§1)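 Male Wistar rats (250–350 g) under ether anesthesia were bled from the abdominal aorta into 0.1 volume 3.13% sodium citrate. Aggregation was induced by collagen (final 5 μg/mL) and read in an aggregometer at 37 °C with stirring. The IC50 is the concentration inhibiting aggregation by 50% versus control, derived by linear regression from three dose groups of five or six animals (mean ± SEM).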

[2] = system: Rattus norvegicus; experiment: Inhibition of ethanol induced gastric lesions in the rat following p.o. administration.; assay type: functional; settings: Stomach, po
Method in brief: (§2)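 Male Sprague-Dawley rats (200–300 g) were fasted 24 h and dosed orally at 2 mL/kg, 30 min before 1 mL of 100% ethanol per rat. Animals were killed 1 h later, and stomachs were formalin-fixed, opened along the greater curvature and examined for lesions. ED50 is the dose giving 50% lesion inhibition versus control, derived by linear regression from three dose groups of eight rats each.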

[3] = system: Rattus norvegicus; experiment: Dose that reduces mean blood pressure by 15 mmHg (peak effect) in rat administered intravenously; assay type: functional
Method in brief: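 Male Wistar rats (200–300 g) were anesthetized with urethane. Compound was given iv via the femoral vein, and blood pressure was recorded by transducer through a femoral artery catheter. MBP15 is the dose lowering mean blood pressure by 15 mmHg at peak effect, derived by linear regression from three dose groups of five or six animals (mean ± SEM).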

[4] = organism: Rattus norvegicus; experiment: Relative potency for hypotension; assay type: functional
[5] = system: Rattus norvegicus; experiment: Organ-protective activity is expressed as dose that inhibits 50 percent of ethanol-induced gastric lesions of control orally in rat; No effect; assay type: functional, organism-based; settings: Stomach; method in brief: as §2
[6] = organism: Rattus norvegicus; experiment: Relative potency for antiaggregation; assay type: functional
Method in brief: (§3)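 Antiaggregation relative potency was calculated against PGI2 from the IC50 for collagen-induced (5 μg/mL) aggregation of citrated rat blood, measured at 37 °C.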

[7] = system: Rattus norvegicus; experiment: Inhibition of ethanol induced gastric lesions in the rat following p.o. administration; No effect.; assay type: functional, organism-based; settings: Stomach; method in brief: as §2
[8] = Ratio of relative potencies of organ protection/ hypotension to that of PGE-2 in rats; assay type: functional
Method in brief: (§4)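 Relative potencies were calculated against PGE2 from the rat oral ED50 for ethanol-induced gastric lesions and the iv MBP15 hypotension dose. The ratio is organ-protective relative potency divided by hypotensive relative potency, with PGE2 set to 1.0.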

[9] = organism: Rattus norvegicus; experiment: Relative potency for hypotension in rats; assay type: functional
[10] = organism: Rattus norvegicus; experiment: Relative potency for organ protection in rats; assay type: functional; method in brief: as §4
[11] = Ratio of relative potencies of antiaggregation/ hypotension to that of PGI-2 Na in rats
[12] = organism: Rattus norvegicus; experiment: Relative potency for antiaggregation in rats; assay type: functional; method in brief: as §3
[13] = organism: Rattus norvegicus; experiment: Relative potency for organ protection; assay type: functional; method in brief: as §4
[14] = organism: Rattus norvegicus; experiment: Antiaggregatory activity is expressed as dose that inhibit rat platelet aggregation induced by collagen by 50% of that of the control; No effect; assay type: functional; method in brief: as §1

SMILES | IC50 [1] | ED50 [2] | Dose lowering mean blood pressure by 15 mmHg [3] | also measured
O=C(O)COC/C=C1\CC2C[C@@H](O)[C@H](/C=C/[C@@H](O)C3COc4ccccc4O3)C2C1 (some centres not stated) | 0.582 µg/mL (≈ 1.4 µM) | 0.113 mg/kg | 0.0025 mg/kg | –
CCCCC[C@H](O)/C=C/[C@@H]1[C@H]2C/C(=C/CCCC(=O)[O-])O[C@H]2C[C@H]1O.[Na+] [EPOPROSTENOL SODIUM] | 0.0034 µg/mL | – | 0.0003 mg/kg | Relative potency [4]: 1; ED50 [5]: inactive; Relative potency [6]: 1
O=C(O)CCC/C=C1\CC2C[C@@H](O)[C@H](/C=C/[C@@H](O)c3ccc4c(c3)CCC4)C2C1 (some centres not stated) | > 1 µg/mL | – | >0.1 mg/kg | ED50 [7]: No effect
COc1ccc2c(c1)OCC([C@H](O)/C=C/[C@@H]1C3C/C(=C/COCC(=O)O)CC3C[C@H]1O)O2 (some centres not stated) | > 1 µg/mL | – | 0.0062 mg/kg | ED50 [7]: No effect
CC(C)c1cccc2c(CC[C@H](O)/C=C/[C@@H]3C4C/C(=C/CCCC(=O)O)CC4C[C@H]3O)ccc-2c1 (some centres not stated) | > 1 µg/mL | – | >0.1 mg/kg | ED50 [7]: No effect
CC1([C@H](O)/C=C/[C@@H]2C3C/C(=C/CCCC(=O)O)CC3C[C@H]2O)COc2ccccc2O1 (some centres not stated) | 0.221 µg/mL (≈ 0.516 µM) | 0.0142 mg/kg | 0.0036 mg/kg | –
OCCCC/C=C1\CC2C[C@@H](O)[C@H](/C=C/[C@@H](O)C3Cc4ccccc4C3)C2C1 (some centres not stated) | > 1 µg/mL | 0.0536 mg/kg | >0.1 mg/kg | –
COc1ccc2c(c1)OCC([C@H](O)/C=C/[C@@H]1C3C/C(=C/CCCC(=O)O)CC3C[C@H]1O)O2 (some centres not stated) | 0.355 µg/mL (≈ 0.799 µM) | 0.0021 mg/kg | 0.0035 mg/kg | Ratio [8]: 47.6; Relative potency [9]: 0.3; Relative potency [10]: 16.2
O=C(O)CCC/C=C1\CC2C[C@@H](O)[C@H](C#C[C@@H](O)C3Cc4ccccc4C3)C2C1 (some centres not stated) | 0.0082 µg/mL (≈ 0.0208 µM) | 0.0017 mg/kg | 0.0013 mg/kg | Ratio [11]: 1.8; Ratio [8]: 21.8; Relative potency [9]: 0.9; Relative potency [6]: 0.42; Relative potency [10]: 20.1
O=C(O)COC/C=C1\CC2C[C@@H](O)[C@H](/C=C/[C@@H](O)C3Cc4ccccc4C3)C2C1 (some centres not stated) | 0.0153 µg/mL (≈ 0.0384 µM) | 0.0675 mg/kg | 0.0038 mg/kg | Relative potency [12]: 0.23; Relative potency [9]: 0.08
NC(=O)CCC/C=C1\CC2C[C@@H](O)[C@H](/C=C/[C@@H](O)C3Cc4ccccc4C3)C2C1 (some centres not stated) | 0.0537 µg/mL (≈ 0.136 µM) | 0.113 mg/kg | 0.0977 mg/kg | –
O=C(O)CCC/C=C1\CC2C[C@@H](O)[C@H](/C=C/[C@@H](O)C3Cc4ccc([N+](=O)[O-])cc4C3)C2C1 (some centres not stated) | 0.15 µg/mL (≈ 0.34 µM) | 0.14 mg/kg | 0.0085 mg/kg | –
CC1([C@H](O)/C=C/[C@@H]2C3CC(CCOCC(=O)O)=C[C@H]3C[C@H]2O)Cc2ccccc2C1 (some centres not stated) | 0.0692 µg/mL (≈ 0.168 µM) | 0.006 mg/kg | 0.002 mg/kg | –
CCCCC[C@H](O)/C=C/[C@H]1[C@H](O)CC(=O)[C@@H]1C/C=C\CCCC(=O)O [DINOPROSTONE] | – | 0.0341 mg/kg | 0.0012 mg/kg | Relative potency [4]: 1; Relative potency [13]: 1; IC50 [14]: Not Active
Cc1ccc2c(c1)OCC([C@H](O)/C=C/[C@@H]1C3C/C(=C/CCCC(=O)O)CC3C[C@H]1O)O2 (some centres not stated) | 0.647 µg/mL (≈ 1.51 µM) | 0.11 mg/kg | 0.013 mg/kg | –
O=C(O)CCC/C=C1\CC2C[C@@H](O)[C@H](CC[C@@H](O)C3Cc4ccccc4C3)C2C1 (some centres not stated) | 0.0764 µg/mL (≈ 0.192 µM) | – | 0.035 mg/kg | ED50 [7]: No effect
O=C(O)CCC/C=C1\CC2C[C@@H](O)[C@H](/C=C/[C@@H](O)C3CCc4ccccc43)C2C1 (some centres not stated) | > 1 µg/mL | – | >0.1 mg/kg | ED50 [7]: No effect
O=C(O)CCC/C=C1\CC2C[C@@H](O)[C@H](/C=C/[C@@H](O)C3Cc4ccc(Cl)cc4C3)C2C1 (some centres not stated) | 0.407 µg/mL (≈ 0.945 µM) | > 0.3 mg/kg | >0.1 mg/kg | –
COc1ccc2c(c1)CC([C@H](O)/C=C/[C@@H]1C3C/C(=C/CCCC(=O)O)CC3C[C@H]1O)C2 (some centres not stated) | 0.0705 µg/mL (≈ 0.165 µM) | 0.0143 mg/kg | 0.006 mg/kg | –
O=C(O)COCCC1=C[C@H]2C[C@@H](O)[C@H](/C=C/[C@@H](O)C3COc4ccccc4O3)C2C1 (some centres not stated) | 0.0531 µg/mL (≈ 0.128 µM) | 0.0085 mg/kg | 0.0017 mg/kg | –
O=C(O)CCC/C=C1\CC2C[C@@H](O)[C@H](/C=C/[C@@H](O)CC3COc4ccccc4O3)C2C1 (some centres not stated) | 0.324 µg/mL (≈ 0.755 µM) | > 0.3 mg/kg | 0.044 mg/kg | –
O=C(O)COCCC1=C[C@H]2C[C@@H](O)[C@H](/C=C/[C@@H](O)C3Cc4ccccc4C3)C2C1 (some centres not stated) | 0.0567 µg/mL (≈ 0.142 µM) | 0.0274 mg/kg | 0.0022 mg/kg | –
O=C(O)CCC/C=C1\CC2C[C@@H](O)[C@H](/C=C/[C@@H](O)c3ccc4c(c3)OCCO4)C2C1 (some centres not stated) | > 1 µg/mL | > 0.3 mg/kg | >0.1 mg/kg | –
CC1([C@H](O)/C=C/[C@@H]2C3C/C(=C/CCCC(=O)O)CC3C[C@H]2O)Cc2ccccc2C1 (some centres not stated) | 0.0302 µg/mL (≈ 0.0736 µM) | 0.0452 mg/kg | 0.0053 mg/kg | –
O=C(O)CCC/C=C1\CC2C[C@@H](O)[C@H](/C=C/[C@@H](O)C3COC4CCCCC4O3)C2C1 (some centres not stated) | > 1 µg/mL | 0.256 mg/kg | 0.0135 mg/kg | –
O=C(O)CCC/C=C1\CC2C[C@@H](O)[C@H](/C=C/[C@@H](O)C3COc4ccccc4O3)C2C1 (some centres not stated) | 0.324 µg/mL (≈ 0.781 µM) | 0.0045 mg/kg | 0.002 mg/kg | Ratio [8]: 12.7; Relative potency [9]: 0.6; Relative potency [10]: 7.6
O=C(O)CCC/C=C1\CC2C[C@@H](O)[C@H](/C=C/[C@@H](O)c3ccc4c(c3)OCO4)C2C1 (some centres not stated) | > 1 µg/mL | – | >0.1 mg/kg | ED50 [7]: No effect
O=C(O)CCC/C=C1\CC2C[C@@H](O)[C@H](/C=C/[C@@H](O)C3Cc4ccccc4C3)C2C1 (some centres not stated) | 0.0204 µg/mL (≈ 0.0514 µM) | 0.0562 mg/kg | 0.0043 mg/kg | Ratio [11]: 2.4; Relative potency [12]: 0.17; Relative potency [9]: 0.07
CC1([C@H](O)/C=C/[C@@H]2C3C/C(=C/COCC(=O)O)CC3C[C@H]2O)Cc2ccccc2C1 (some centres not stated) | 0.118 µg/mL (≈ 0.286 µM) | 0.0397 mg/kg | 0.0076 mg/kg | –
